The nature of data set [1]: Induction of singlet oxygen generation assessed as decrease in DPBF absorbance at 5 uM followed by 71 W light irradiation for 1 hr by spectrophotometry. It is filed as physicochemical. Summed up:
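Compound at 5 μM with 50 μM DPBF in DMSO, 2 mL, irradiated 1 h with a 71 W source through a 500 nm long-pass filter. DPBF absorbance at 410 nm sampled every 15 min. Rate of absorbance decrease referenced to methylene blue at equal concentration.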

Data set [2] is described as follows: Cellular uptake in human Hep2 cell mitochondria at 10 uM after 24 hrs by micro plate reader analysis. It is filed as ADME. Particulars: hep-2, 24 h; call rule not given here. In outline: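 HEp2 cells (DMEM:AMEM 50:50, 10% FBS) seeded 15,000/well, grown overnight, then given 10 μM compound in medium with 5% FBS for 0–24 h. Washed with PBS, lysed in 0.25% Triton X-100. Compound fluorescence read at 355/520 nm against standard curve, cell number by CyQuant at 485/520 nm. Uptake given per cell.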

Data set [3] can be described thus: Ratio of IC50 for dark toxicity in human Hep2 cells to IC50 for phototoxicity in human Hep2 cells. It is filed as cell-based. The conditions noted are these: HEp-2 cells, read-out: Ratio IC50.
Another data set deals with HEp-2. The data set is described as follows: Phototoxicity in human Hep2 cells incubated for 24 hrs followed by 1.5 J/cm'2 light irradiation for 20 mins measured after 24 hrs by Cell Titre Blue assay. The conditions noted are these: HEp-2, light or radiation study. It is filed as functional, cell-based. Summed up:
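HEp2 cells given 3.125–200 μM compound for 24 h at 37 °C, then washed and refed. Irradiated on ice for 20 min with a 100 W halogen lamp through a 610 nm long-pass filter and a water IR filter, about 1.5 J/cm². After 24 h more, 20% Cell Titer Blue for 4 h, read at 570/615 nm. IC50 from dose–response curves.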

Data set [4] in a line: Dark toxicity in human Hep2 cells after 24 hrs by Cell Titre Blue assay. It counts as cell-based. Particulars: HEp-2 cells. Summed up:
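HEp2 cells seeded 15,000/well. Compound at 12.5–400 μM (vehicle DMSO/Cremophor EL) for 24 h at 37 °C in the dark, five replicates per concentration. Washed, then 20% Cell Titer Blue for 4 h. Fluorescence read at 570/615 nm as % viable cells, IC50 taken from dose–response curves.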

Regarding `CC1=C(I)C(C)=[N+]2C1=C(c1cccs1)c1c(C)c(I)c(C)n1[B-]2(F)F`, the outcome in data set [1] was Active. Further, in data set [2], the Drug uptake entry is reported as “Active”. For the same molecule, the selectivity ratio in data set [3] is more than 30. Moreover, the IC50 (commonly the midpoint of a concentration-inhibition curve) with HEp-2 was 14 µM. In data set [4], this molecule returned an IC50 at 24 h of more than 400 µM.

As to `CC1=C(I)C(C)=[N+]2C1=C(c1cc(C(C)(C)C)cc(C(C)(C)C)c1)c1c(C)c(I)c(C)n1[B-]2(F)F`, the selectivity ratio in data set [3] was more than 2. This molecule also had an IC50 in the data set on HEp-2 of more than 200 µM. In data set [4], this molecule registered an IC50 at 24 h of more than 400 µM.

As to `CC1=CC(C)=[N+]2C1=C(c1ccc(-c3ccc(Br)s3)s1)c1c(C)cc(C)n1[B-]2(F)F`, the selectivity ratio in data set [3] is more than 3.5. This molecule also displayed an IC50 with HEp-2 of 82 µM. For the same molecule, the IC50 at 24 h in data set [4] is more than 300 µM.

As for `CC1=C(I)C(C)=[N+]2C1=C(c1ccc(Br)s1)c1c(C)c(I)c(C)n1[B-]2(F)F`, the selectivity ratio in data set [3] is more than 2. Also, in the data set on HEp-2, the IC50 is more than 200 µM. Besides, in data set [4], the IC50 at 24 h was more than 400 µM.

As for `CC1=C(I)C(C)=[N+]2C1=C(c1ccc(-c3cccs3)s1)c1c(C)c(I)c(C)n1[B-]2(F)F`, the selectivity ratio in data set [3] was more than 2. This molecule had an IC50 in the data set with HEp-2 of more than 200 µM. In addition, in data set [4], the IC50 at 24 h is more than 400 µM.

As to `COC(=O)c1ccc(C2=C3C(C)=C(I)C(C)=[N+]3[B-](F)(F)n3c(C)c(I)c(C)c32)cc1`, in data set [3], the selectivity ratio was more than 2. Further, in the data set with HEp-2, the IC50 is more than 200 µM. The molecule further gave an IC50 at 24 h in data set [4] of more than 400 µM.

On to `CC1=C(I)C(C)=[N+]2C1=C(c1c(F)c(F)c(F)c(F)c1F)c1c(C)c(I)c(C)n1[B-]2(F)F`, for which the selectivity ratio in data set [3] was more than 2. This molecule also returned a half-maximal inhibitory concentration (IC50) with HEp-2 of more than 200 µM. Also, in data set [4], the IC50 at 24 h was more than 400 µM.

As to `CC1=CC(C)=[N+]2C1=C(c1cccs1)c1c(C)cc(C)n1[B-]2(F)F`, in data set [3], the selectivity ratio is more than 3. This molecule registered an IC50 in the data set on HEp-2 of more than 100 µM. In data set [4], this molecule gave an IC50 at 24 h of more than 300 µM.

As to `CC1=C(I)C(C)=[N+]2C1=C(c1ccc(Br)cc1)c1c(C)c(I)c(C)n1[B-]2(F)F`, the Drug uptake result in data set [2] is listed as “Active”. Moreover, the selectivity ratio in data set [3] is more than 15. This molecule also returned an IC50 in the data set with HEp-2 of 28 µM. The molecule further yielded an IC50 at 24 h in data set [4] of more than 400 µM.

As to `CC1=C(I)C(C)=[N+]2C1=C(c1ccccc1)c1c(C)c(I)c(C)n1[B-]2(F)F`, the result in data set [1] was Active. Moreover, the Drug uptake entry in data set [2] is “Active”. Also, the selectivity ratio in data set [3] was more than 15. Inhibition in the data set on HEp-2 was half-maximal at 27 µM (IC50). Further, the IC50 at 24 h in data set [4] is more than 400 µM.

Turning to `COc1cc(OC)cc(C2=C3C(C)=C(I)C(C)=[N+]3[B-](F)(F)n3c(C)c(I)c(C)c32)c1`, the outcome in data set [1] was Active. For the same molecule, the Drug uptake entry in data set [2] is reported as “Active”. Besides, the selectivity ratio in data set [3] was more than 100. Also, 4 µM corresponded to half-maximal inhibition in the data set with HEp-2 (IC50). The molecule further registered an IC50 at 24 h in data set [4] of more than 400 µM.

`COC(=O)c1ccc(C2=C3C(C)=CC(C)=[N+]3[B-](F)(F)n3c(C)cc(C)c32)cc1`: the selectivity ratio in data set [3] was more than 4. This molecule registered an IC50 in the data set with HEp-2 of more than 100 µM. The IC50 at 24 h in data set [4] is more than 400 µM.

`COc1ccc(C2=C3C(C)=C(I)C(C)=[N+]3[B-](F)(F)n3c(C)c(I)c(C)c32)cc1OC`: in data set [1], the outcome was Active. The Drug uptake entry in data set [2] is on record as “Active”. In data set [3], the selectivity ratio was more than 53. Further, the IC50 in the data set on HEp-2 amounted to 7.5 µM. Further, in data set [4], the IC50 at 24 h is more than 400 µM.

Take `CC1=C(I)C(C)=[N+]2C1=C(c1ccc(-c3ccc(Br)s3)s1)c1c(C)c(I)c(C)n1[B-]2(F)F`: in data set [1], the result was Active. Also, in data set [2], the Drug uptake entry is recorded as “Active”. In addition, in data set [3], the selectivity ratio turned out to be 2.3. Further, in the data set with HEp-2, half-maximal inhibition (IC50) required 3.5 µM. In data set [4], the IC50 at 24 h was 8 µM.

Turning to `CC1=CC(C)=[N+]2C1=C(c1ccc(-c3cccs3)s1)c1c(C)cc(C)n1[B-]2(F)F`, the selectivity ratio in data set [3] is more than 4. In the data set with HEp-2, this molecule returned an IC50 of more than 100 µM. The IC50 at 24 h in data set [4] was more than 400 µM.

These data come from ChEMBL document CHEMBL2417461, “Spectroscopic, computational modeling and cytotoxicity of a series of meso-phenyl and meso-thienyl-BODIPYs” (Bioorg Med Chem, 2013).
